Measurements from ChEMBL document CHEMBL4270565, “Design, synthesis and antimicrobial evaluation of propylene-tethered ciprofloxacin-isatin hybrids” (Eur J Med Chem, 2018).
Values after ≈ are worked out from the molar mass of the structure shown.

Columns and labels:
Enterococcus faecalis [1] = assay: Potency index, ratio of levofloxacin MIC90 to compound MIC90 for Enterococcus faecalis ATCC 29212; assay type: functional
Klebsiella pneumoniae [2] = assay: Antibacterial activity against extended-spectrum beta-lactamase harboring Klebsiella pneumoniae ATCC 700603 after 18 to 24 hrs by two-fold serial dilution method; assay type: functional
How it was run: (§1)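 Agar two-fold serial dilution in Mueller-Hinton agar. Strains came from the Chinese Center for Disease Control and Prevention. Compounds were dissolved in 0.1 N NaOH and water, then diluted in melted agar to final levels stepping down from 128. Plates were inoculated with bacterial cfu and incubated at 35 C for 18–24 h. MIC is the lowest concentration giving 90% growth inhibition.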

[3] = test system: Staphylococcus epidermidis; assay: Antibacterial activity against methicillin-resistant Staphylococcus epidermidis 13-3 after 18 to 24 hrs by two-fold serial dilution method; assay type: functional; how it was run: as §1
[4] = test system: Stenotrophomonas maltophilia; assay: Antibacterial activity against Stenotrophomonas maltophilia ATCC 13636 after 18 to 24 hrs by two-fold serial dilution method; assay type: functional
How it was run: (§2)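 Agar two-fold dilution MIC. Compounds were dissolved in 0.1 N NaOH and water, then serially diluted in melted Mueller-Hinton agar, with top concentrations starting at 128. Plates were inoculated at about 10 cfu and incubated at 35 °C for 18–24 h. MIC was taken as the lowest concentration giving 90% inhibition of growth.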

Pseudomonas aeruginosa = assay: Antibacterial activity against Pseudomonas aeruginosa ATCC 27853 after 18 to 24 hrs by two-fold serial dilution method; assay type: functional; how it was run: as §2
[5] = Cytotoxicity against African green monkey Vero cells assessed as reduction in cell viability after 72 hrs by MTT assay; assay type: cell-based; conditions: chlorocebus sabaeus
How it was run: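 VERO cells were kept in MEM with Earle's salts and 10% FBS at 37 °C, 5% CO2. They were seeded in 96-well plates and allowed to recover for 24 h. Cells were then exposed to compounds in DMSO over a series from 1000 down to 4 for 72 h. Viability was read by MTT, and CC50 was calculated by Bliss analysis.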

Proteus vulgaris = assay: Antibacterial activity against Proteus vulgaris ATCC 29905 after 18 to 24 hrs by two-fold serial dilution method; assay type: functional; how it was run: as §2
Escherichia coli [6] = assay: Antibacterial activity against extended-spectrum beta-lactamase harboring Escherichia coli ATCC 35218 after 18 to 24 hrs by two-fold serial dilution method; assay type: functional; how it was run: as §1
Staphylococcus aureus [7] = assay: Potency index, ratio of levofloxacin MIC90 to compound MIC90 for methicillin-sensitive Staphylococcus aureus ATCC 29213; assay type: functional
[8] = Elimination half life in ICR mouse at 50 mg/kg, po administered as single dose by HPLC analysis; assay type: ADME, organism-based; conditions: in vivo, read-out: beta t1/2 (converted)
[9] = AUC (0 to infinity) in ICR mouse at 50 mg/kg, po administered as single dose by HPLC analysis; assay type: ADME, organism-based; set-up: dose 50 mg/kg, route oral, time infinity; conditions: in vivo
How it was run: (§3)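 Mice (3 per group), fasted overnight, given a single oral dose of 50 mg/kg as a suspension in 0.5% CMC. Jugular vein blood taken at 0.25, 0.5, 1, 2, 4, 6, 8 and 24 h. Serum proteins precipitated with acetonitrile and centrifuged; the dried supernatant was redissolved in acetonitrile for HPLC. PK parameters were derived directly from the concentration–time data.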

Morganella morganii = assay: Antibacterial activity against Morganella morganii ATCC 25830 after 18 to 24 hrs by two-fold serial dilution method; assay type: functional; how it was run: as §2
Enterococcus faecium [10] = assay: Antibacterial activity against Enterococcus faecium 13-7 after 18 to 24 hrs by two-fold serial dilution method; assay type: functional; how it was run: as §2
[11] = test system: Staphylococcus epidermidis; assay: Antibacterial activity against methicillin-sensitive Staphylococcus epidermidis ATCC 12228 after 18 to 24 hrs by two-fold serial dilution method; assay type: functional; how it was run: as §2
Enterococcus faecalis [12] = assay: Potency index, ratio of levofloxacin MIC90 to compound MIC90 for Enterococcus faecalis ATCC 51299; assay type: functional
Enterococcus faecalis [13] = assay: Potency index, ratio of ciprofloxacin MIC90 to compound MIC90 for Enterococcus faecalis ATCC 51299; assay type: functional
Serratia marcescens = assay: Antibacterial activity against Serratia marcescens ATCC 21074 after 18 to 24 hrs by two-fold serial dilution method; assay type: functional; how it was run: as §2
Enterobacter cloacae = assay: Antibacterial activity against Enterobacter cloacae ATCC 43560 after 18 to 24 hrs by two-fold serial dilution method; assay type: functional
Enterococcus faecalis [14] = assay: Antibacterial activity against Enterococcus faecalis ATCC 29212 after 18 to 24 hrs by two-fold serial dilution method; assay type: functional; how it was run: as §2
[15] = test system: Acinetobacter calcoaceticus; assay: Antibacterial activity against Acinetobacter calcoaceticus ATCC 19606 after 18 to 24 hrs by two-fold serial dilution method; assay type: functional; how it was run: as §2
Enterococcus faecalis [16] = assay: Antibacterial activity against Enterococcus faecalis ATCC 51299 after 18 to 24 hrs by two-fold serial dilution method; assay type: functional; how it was run: as §2
Staphylococcus aureus [17] = assay: Potency index, ratio of ciprofloxacin MIC90 to compound MIC90 for methicillin-sensitive Staphylococcus aureus ATCC 29213; assay type: functional
Staphylococcus aureus [18] = assay: Antibacterial activity against methicillin-sensitive Staphylococcus aureus ATCC 29213 after 18 to 24 hrs by two-fold serial dilution method; assay type: functional; how it was run: as §1
Klebsiella aerogenes = assay: Antibacterial activity against Enterobacter aerogenes ATCC 13048 after 18 to 24 hrs by two-fold serial dilution method; assay type: functional; how it was run: as §2
[19] = Cmax in ICR mouse at 50 mg/kg, po administered as single dose by HPLC analysis; assay type: ADME, organism-based; set-up: dose 50 mg/kg, route oral; conditions: in vivo; how it was run: as §3
Citrobacter freundii = assay: Antibacterial activity against extended-spectrum beta-lactamase harboring Citrobacter freundii ATCC 43864 after 18 to 24 hrs by two-fold serial dilution method; assay type: functional; how it was run: as §1
Staphylococcus aureus [20] = assay: Antibacterial activity against methicillin-resistant Staphylococcus aureus ATCC 33591 after 18 to 24 hrs by two-fold serial dilution method; assay type: functional; how it was run: as §1
Providencia rettgeri = assay: Antibacterial activity against Providencia rettgeri ATCC 31052 after 18 to 24 hrs by two-fold serial dilution method; assay type: functional; how it was run: as §2
[21] = test system: Staphylococcus epidermidis; assay: Potency index, ratio of ciprofloxacin MIC90 to compound MIC90 for methicillin-sensitive Staphylococcus epidermidis ATCC 12228; assay type: functional
[22] = Half life in mouse microsomes; assay type: ADME, Microsome
[23] = test system: Mycobacterium tuberculosis; assay: Antimycobacterial activity against Mycobacterium tuberculosis H37Rv after 7 days; assay type: functional; conditions: 168 h
How it was run: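 Rapid direct susceptibility test in 48-well plates. Two-fold dilutions of compound from DMSO stocks were mixed with an equal volume of bacterial suspension. Medium-only wells served as growth controls and water-only wells as no-growth controls. Plates were sealed and held at 37 C in a humid box, and controls were checked at 3 days. MIC (90% growth inhibition) was read visually by high-magnification observation of the cells and re-read at 7 days.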

Enterococcus faecium [24] = assay: Antibacterial activity against Enterococcus faecium ATCC 700221 after 18 to 24 hrs by two-fold serial dilution method; assay type: functional; how it was run: as §2
[25] = Tmax in ICR mouse at 50 mg/kg, po administered as single dose by HPLC analysis; assay type: ADME, organism-based; conditions: in vivo; how it was run: as §3
Enterococcus faecalis [26] = assay: Potency index, ratio of ciprofloxacin MIC90 to compound MIC90 for Enterococcus faecalis ATCC 29212; assay type: functional
Klebsiella pneumoniae [27] = assay: Antibacterial activity against extended-spectrum beta-lactamase deficient Klebsiella pneumoniae 15-2 after 18 to 24 hrs by two-fold serial dilution method; assay type: functional; how it was run: as §2
[28] = test system: Staphylococcus epidermidis; assay: Potency index, ratio of levofloxacin MIC90 to compound MIC90 for methicillin-sensitive Staphylococcus epidermidis ATCC 12228; assay type: functional
Proteus mirabilis = assay: Antibacterial activity against Proteus mirabilis 13-1 after 18 to 24 hrs by two-fold serial dilution method; assay type: functional; how it was run: as §2
Escherichia coli [29] = assay: Antibacterial activity against extended-spectrum beta-lactamase deficient Escherichia coli ATCC 25922 after 18 to 24 hrs by two-fold serial dilution method; assay type: functional; how it was run: as §2
[30] = test system: Mycobacterium tuberculosis; assay: Potency index, ratio of rifampicin MIC90 to compound MIC90 for Mycobacterium tuberculosis H37Rv; assay type: functional
[31] = test system: Mycobacterium tuberculosis; assay: Potency index, ratio of ciprofloxacin MIC90 to compound MIC90 for Mycobacterium tuberculosis H37Rv; assay type: functional

Row | SMILES | MIC90 (Klebsiella pneumoniae [2]) [mg/L] | MIC90 [3] [mg/L] | MIC90 [4] [mg/L] | MIC90 (Pseudomonas aeruginosa) [mg/L] | CC50 at 72 h [5] [mg/L] | MIC90 (Proteus vulgaris) [mg/L] | MIC90 (Escherichia coli [6]) [mg/L] | half-life [8] [h] | AUC(0-inf) [9] [µg·h/mL] | MIC90 (Morganella morganii) [mg/L] | MIC90 (Enterococcus faecium [10]) [mg/L] | MIC90 [11] [mg/L] | MIC90 (Serratia marcescens) [mg/L] | MIC90 (Enterobacter cloacae) [mg/L] | MIC90 (Enterococcus faecalis [14]) [mg/L] | MIC90 [15] [mg/L] | MIC90 (Enterococcus faecalis [16]) [mg/L] | MIC90 (Staphylococcus aureus [18]) [mg/L] | MIC90 (Klebsiella aerogenes) [mg/L] | Cmax [19] [µg/mL] | other results
1 | CO/N=C1\C(=O)N(CCCN2CCN(c3cc4c(cc3F)c(=O)c(C(=O)O)cn4C3CC3)CC2)c2ccc(C)cc21 | 0.25 (≈ 0.445 µM) | 1 (≈ 1.78 µM) | ≤ 0.03 | 0.5 (≈ 0.89 µM) | 256 (≈ 456 µM) | ≤ 0.03 | ≤ 0.03 | 3.3 | 2.87 | ≤ 0.03 | 8 (≈ 14.2 µM) | 0.06 (≈ 0.107 µM) | 0.06 (≈ 0.107 µM) | ≤ 0.03 | 0.5 (≈ 0.89 µM) | 0.25 (≈ 0.445 µM) | 0.5 (≈ 0.89 µM) | 0.06 (≈ 0.107 µM) | ≤ 0.03 | 0.832 | Ratio (Enterococcus faecalis [1]): 2 - 64; Ratio (Staphylococcus aureus [7]): 2 - 64; Ratio (Enterococcus faecalis [12]): 2 - 64; Ratio (Enterococcus faecalis [13]): 2 - 64; Ratio (Staphylococcus aureus [17]): 2 - 64; MIC90 (Citrobacter freundii): ≤ 0.03 mg/L; MIC90 (Staphylococcus aureus [20]): 0.06 mg/L (≈ 0.107 µM); MIC90 (Providencia rettgeri): ≤ 0.03 mg/L; Ratio [21]: 2 - 64; half-life [22]: 0.283 h; MIC90 [23]: 0.78 mg/L (≈ 1.39 µM); MIC90 (Enterococcus faecium [24]): 2 mg/L (≈ 3.56 µM); Tmax [25]: 1.2 h; Ratio (Enterococcus faecalis [26]): 2 - 64; MIC90 (Klebsiella pneumoniae [27]): ≤ 0.03 mg/L; Ratio [28]: 2 - 64; MIC90 (Proteus mirabilis): ≤ 0.03 mg/L; MIC90 (Escherichia coli [29]): ≤ 0.03 mg/L
2 | Cc1ccc2c(c1)C(=O)C(=O)N2CCCN1CCN(c2cc3c(cc2F)c(=O)c(C(=O)O)cn3C2CC2)CC1 | 1 (≈ 1.88 µM) | 2 (≈ 3.76 µM) | 0.06 (≈ 0.113 µM) | 2 (≈ 3.76 µM) | 64 (≈ 120 µM) | ≤ 0.03 | ≤ 0.03 | 4.1 | 4.99 | ≤ 0.03 | 32 (≈ 60.1 µM) | 0.125 (≈ 0.235 µM) | 0.25 (≈ 0.469 µM) | ≤ 0.03 | 0.5 (≈ 0.939 µM) | 0.25 (≈ 0.469 µM) | 0.5 (≈ 0.939 µM) | 0.125 (≈ 0.235 µM) | 0.06 (≈ 0.113 µM) | 1.23 | Ratio [30]: 8; Ratio [31]: 4; MIC90 (Citrobacter freundii): ≤ 0.03 mg/L; MIC90 (Staphylococcus aureus [20]): 0.125 mg/L (≈ 0.235 µM); MIC90 (Providencia rettgeri): ≤ 0.03 mg/L; half-life [22]: 0.517 h; MIC90 [23]: 0.1 mg/L (≈ 0.188 µM); MIC90 (Enterococcus faecium [24]): 4 mg/L (≈ 7.51 µM); Tmax [25]: 1.3 h; MIC90 (Klebsiella pneumoniae [27]): 0.06 mg/L (≈ 0.113 µM); MIC90 (Proteus mirabilis): ≤ 0.03 mg/L; MIC90 (Escherichia coli [29]): ≤ 0.03 mg/L
